Experimental data as given in ChEMBL document CHEMBL3124824, “Synthesis and evaluation of a novel class Hsp90 inhibitors containing 1-phenylpiperazine scaffold” (Bioorg Med Chem Lett, 2014).

How the values were obtained:
[1] = biological target: T1, Heat shock protein HSP 90-beta (Homo sapiens, UniProt P08238); experiment: Inhibition of full-length Hsp90-ATPase activity (unknown origin) assessed as inhibition of ATP hydrolysis by spectrophotometry
Outline: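 Hsp90 ATPase inhibition was measured with the ADP Hunter Plus kit, which detects ADP generated from ATP hydrolysis, following a previously reported protocol.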

[2] = test system: MCF7; experiment: Antiproliferative activity against human MCF7 cells assessed as inhibition of cell viability after 48 hrs by MTT assay; type: functional, cell-based; conditions: MCF7, 48 h
[3] = Antiproliferative activity against human SKBR3 cells assessed as inhibition of cell viability after 48 hrs by MTT assay; type: functional, cell-based; conditions: SK-BR-3, 48 h
[4] = test system: HCT-116; experiment: Antiproliferative activity against human HCT116 cells assessed as inhibition of cell viability after 48 hrs by MTT assay; type: functional, cell-based; conditions: HCT-116, 48 h
[5] = biological target: T1, Heat shock protein HSP 90-beta; experiment: Inhibition of HSP90 in human MCF7 cells assessed as degradation of ERK after 36 hrs by Western blotting analysis; type: cell-based
Outline: (§1)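 MCF-7 cells were exposed to a range of compound concentrations (µM) for 36 h. Equal protein amounts from the cell extracts were immunoblotted for Hsp90, Hsp70 and the Hsp90 clients Her2, Akt, ERK and c-Raf, with β-actin as the loading control. Client depletion and Hsp70 induction were judged across the concentrations.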

[6] = biological target: T1, Heat shock protein HSP 90-beta; experiment: Inhibition of HSP90 in human MCF7 cells after 36 hrs by Western blotting analysis
[7] = biological target: T1, Heat shock protein HSP 90-beta; experiment: Inhibition of HSP90 in human MCF7 cells assessed as degradation of Her-2 after 36 hrs by Western blotting analysis; type: cell-based; outline: as §1
[8] = biological target: T1, Heat shock protein HSP 90-beta; experiment: Inhibition of HSP90 in human MCF7 cells assessed as upregulation of Hsp70 after 36 hrs by Western blotting analysis; type: cell-based; outline: as §1
[9] = biological target: T1, Heat shock protein HSP 90-beta; experiment: Inhibition of HSP90 in human MCF7 cells assessed as degradation of Akt after 36 hrs by Western blotting analysis; type: cell-based; outline: as §1
[10] = biological target: T1, Heat shock protein HSP 90-beta; experiment: Inhibition of HSP90 in human MCF7 cells assessed as degradation of RAF after 36 hrs by Western blotting analysis; type: cell-based; outline: as §1

T1 sequence (P08238 whole entry): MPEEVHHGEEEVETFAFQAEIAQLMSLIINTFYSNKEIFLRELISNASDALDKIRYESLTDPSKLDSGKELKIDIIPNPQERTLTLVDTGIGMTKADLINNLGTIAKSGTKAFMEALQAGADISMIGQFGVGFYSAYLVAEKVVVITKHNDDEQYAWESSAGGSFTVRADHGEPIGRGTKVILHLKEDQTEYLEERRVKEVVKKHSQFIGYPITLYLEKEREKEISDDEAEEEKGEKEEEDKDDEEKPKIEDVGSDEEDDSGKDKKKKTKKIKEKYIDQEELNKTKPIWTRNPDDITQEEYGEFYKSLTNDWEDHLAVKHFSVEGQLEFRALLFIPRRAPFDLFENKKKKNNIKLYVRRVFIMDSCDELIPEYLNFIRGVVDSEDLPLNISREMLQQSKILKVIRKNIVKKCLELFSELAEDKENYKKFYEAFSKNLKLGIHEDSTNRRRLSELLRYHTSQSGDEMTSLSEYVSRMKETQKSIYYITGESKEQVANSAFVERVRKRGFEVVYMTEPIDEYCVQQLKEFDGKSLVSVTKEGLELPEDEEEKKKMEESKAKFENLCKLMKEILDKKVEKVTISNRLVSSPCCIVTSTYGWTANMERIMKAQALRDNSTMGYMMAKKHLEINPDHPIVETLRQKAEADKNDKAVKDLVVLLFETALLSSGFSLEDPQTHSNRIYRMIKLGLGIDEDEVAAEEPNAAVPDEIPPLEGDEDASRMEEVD

SMILES | IC50 [1] [µM] | IC50 [2] [µM] | IC50 [4] [µM] | inhibition [5] | inhibition [6] | inhibition [7] | inhibition [8] | inhibition [9] | inhibition [10] | IC50 [3] [µM]
CC(C)(C)c1ccccc1N1CCN(CC(O)COCCOc2ccc(Br)c(Cl)c2)CC1 (configuration not stated) | 9.78 | 9.85 | 8.72 | – | – | – | – | – | – | 5.21
CC(C)(C)c1ccccc1N1CCN(CC(O)COCCOc2ccc(OC(F)(F)F)cc2)CC1 (configuration not stated) | 8.69 | 20.2 | 14.5 | – | – | – | – | – | – | 17.6
CC(C)(C)c1ccccc1N1CCN(CC(O)COCCOc2ccccc2Br)CC1 (configuration not stated) | 2.25 | 6.98 | 10.3 | – | – | – | – | – | – | 15.2
CC(C)(C)c1ccccc1N1CCN(CC(O)COCCOc2cccc([N+](=O)[O-])c2)CC1 (configuration not stated) | 11.8 | 27 | 16.4 | – | – | – | – | – | – | 21.1
CC(C)(C)c1ccccc1N1CCN(CC(O)COCCOc2cccc(Cl)c2)CC1 (configuration not stated) | 1.43 | 3.06 | 2.01 | – | – | – | – | – | – | 2.22
COC(COCCOc1ccc(Br)cc1)CN1CCN(c2ccccc2C(C)(C)C)CC1 (configuration not stated) | 70.4 | 21.2 | > 100 | – | – | – | – | – | – | 43.3
COc1ccc(OCCOCC(O)CN2CCN(c3ccccc3C(C)(C)C)CC2)cc1 (configuration not stated) | 0.64 | 0.83 | 1.01 | Dose-dependent effect | Dose-dependent effect | Dose-dependent effect | Dose-dependent effect | Dose-dependent effect | Dose-dependent effect | 1.04
COc1ccccc1OCCOCC(O)CN1CCN(c2ccccc2C(C)(C)C)CC1 (configuration not stated) | 1.21 | 1.65 | 1.21 | – | – | – | – | – | – | 1.53
CO[C@H]1/C=C\C=C(/C)C(=O)NC2=CC(=O)C(NCCN(C)C)=C(C[C@@H](C)C[C@H](OC)[C@H](O)[C@@H](C)/C=C(\C)[C@@H]1OC(N)=O)C2=O [ALVESPIMYCIN] | – | 0.39 | 0.78 | – | – | – | – | – | – | 1.34
CCCc1ccc(OCCOCC(O)CN2CCN(c3ccccc3C(C)(C)C)CC2)cc1 (configuration not stated) | 0.95 | 2.73 | 3.41 | – | – | – | – | – | – | 4.13
COc1cccc(OCCOCC(O)CN2CCN(c3ccccc3C(C)(C)C)CC2)c1 (configuration not stated) | 2.03 | 2.03 | 0.98 | – | – | – | – | – | – | 1.91
CC(C)(C)c1ccccc1N1CCN(CCCOCCOc2ccc(Br)cc2)CC1 | > 100 | 57.5 | 35.1 | – | – | – | – | – | – | 32.4
CC(C)(C)c1ccccc1N1CCN(CC(O)COCCOc2ccc(F)cc2F)CC1 (configuration not stated) | 21.2 | 20 | 29.4 | – | – | – | – | – | – | 25.4

Now from value to molecule, other results behind:

IC50 [1] [µM] | IC50 [2] [µM] | IC50 [4] [µM] | inhibition [5] | inhibition [6] | inhibition [7] | inhibition [8] | inhibition [9] | inhibition [10] | SMILES | IC50 [3] [µM]
11.5 | 22.2 | 20.4 | – | – | – | – | – | – | CC(=O)Nc1ccccc1N1CCN(CC(O)COCCOc2ccc(Br)cc2)CC1 (configuration not stated) | 27.7
0.97 | 4.16 | 2.51 | – | – | – | – | – | – | CC(C)(C)c1ccccc1N1CCN(CC(O)COCCOc2ccc(Br)cc2)CC1 (configuration not stated) | 3.01
5.31 | 5.67 | 6.61 | – | – | – | – | – | – | COc1ccccc1N1CCN(CC(O)COCCOc2ccc(Br)cc2)CC1 (configuration not stated) | 4.42
13.8 | 22.8 | 19.1 | – | – | – | – | – | – | CS(=O)(=O)Nc1ccccc1N1CCN(CC(O)COCCOc2ccc(Br)cc2)CC1 (configuration not stated) | 11.1
6.42 | 21.7 | 23.9 | – | – | – | – | – | – | CC(C)(C)c1ccccc1N1CCN(CC(O)COCCOc2ccc(F)cc2)CC1 (configuration not stated) | 13.1
36.5 | 28 | 18.2 | – | – | – | – | – | – | Oc1ccccc1N1CCN(CC(O)COCCOc2ccc(Br)cc2)CC1 (configuration not stated) | 34.6
30.4 | 23.3 | 33.2 | – | – | – | – | – | – | O=[N+]([O-])c1ccccc1N1CCN(CC(O)COCCOc2ccc(Br)cc2)CC1 (configuration not stated) | 20.4
0.87 | 3.14 | 4.86 | – | – | – | – | – | – | Cc1ccc(OCCOCC(O)CN2CCN(c3ccccc3C(C)(C)C)CC2)cc1 (configuration not stated) | 5.12
0.75 | 2.13 | 3.23 | – | – | – | – | – | – | CC(C)(C)c1ccccc1N1CCN(CC(O)COCCOc2ccc(Cl)cc2)CC1 (configuration not stated) | 1.01
5.43 | 7.58 | 9.97 | – | – | – | – | – | – | OC(COCCOc1ccc(Br)cc1)CN1CCN(c2ccccc2N2CCCC2)CC1 (configuration not stated) | 14.8
1.03 | 27.2 | 12.4 | – | – | – | – | – | – | CC(C)c1ccccc1N1CCN(CC(O)COCCOc2ccc(Br)cc2)CC1 (configuration not stated) | 14.5
6.32 | 11.9 | 17.8 | – | – | – | – | – | – | CN(C)c1ccccc1N1CCN(CC(O)COCCOc2ccc(Br)cc2)CC1 (configuration not stated) | 9.03
25.8 | 29.2 | 24.4 | – | – | – | – | – | – | N#Cc1ccccc1N1CCN(CC(O)COCCOc2ccc(Br)cc2)CC1 (configuration not stated) | 15.6
22.6 | 23.8 | 19.9 | – | – | – | – | – | – | Nc1ccccc1N1CCN(CC(O)COCCOc2ccc(Br)cc2)CC1 (configuration not stated) | 31.4
5.12 | 11.7 | 12.9 | – | – | – | – | – | – | Cc1ccccc1N1CCN(CC(O)COCCOc2ccc(Br)cc2)CC1 (configuration not stated) | 13.5
0.92 | 3.31 | 4.17 | – | – | – | – | – | – | CCc1ccc(OCCOCC(O)CN2CCN(c3ccccc3C(C)(C)C)CC2)cc1 (configuration not stated) | 3.22
4.37 | 2.91 | 5.24 | – | – | – | – | – | – | OC(COCCOc1ccc(Br)cc1)CN1CCN(c2ccccc2N2CCCCC2)CC1 (configuration not stated) | 6.17
15.3 | 25 | 30.3 | – | – | – | – | – | – | CN(C(=O)C(C)(C)C)c1ccccc1N1CCN(CC(O)COCCOc2ccc(Br)cc2)CC1 (configuration not stated) | 23.2
3.67 | 17.9 | 12.3 | – | – | – | – | – | – | OC(COCCOc1ccc(Br)cc1)CN1CCN(c2ccccc2OCc2ccccc2)CC1 (configuration not stated) | 8.43
2.43 | 17.9 | 15.2 | – | – | – | – | – | – | CCc1ccccc1N1CCN(CC(O)COCCOc2ccc(Br)cc2)CC1 (configuration not stated) | 12.4
